Among the data in ChEMBL document CHEMBL1126323, “Inhibitors of protein kinase C. 2. Substituted bisindolylmaleimides with improved potency and selectivity” (J Med Chem, 1992) are IC50 values, retold here.

The structures appear in SMILES notation.

Experiment [1] is described as follows: Inhibition of c-AMP dependent protein kinase A (PKA) in bovine heart. Put shortly:
(§1)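 Kinase assay on PKA isolated from bovine heart, run by a method described earlier. Each data point was done in triplicate. IC50 values are the mean of at least two independent assays.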

For the next experiment, the target named is Protein kinase C (PKC). The experiment in a line: Inhibition of protein kinase C (PKC) in rat brain. The format is tissue-based. Put shortly: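 PKC from rat brain was assayed by a method described earlier. Each data point was done in triplicate. IC50 is the mean of at least two independent determinations.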
Experiment [2] is described as follows: Inhibition of protein kinase A (PKA) in bovine heart. Put shortly: as §1

`Cn1cc(C2=C(c3cn(CCCCN)c4ccccc34)C(=O)NC2=O)c2ccccc21`: the IC50 in experiment [1] stood at 9.3 µM; at Protein kinase C (PKC), 0.055 µM.

Regarding `Cn1cc(C2=C(c3cn(CCSC(=N)N)c4ccccc34)C(=O)NC2=O)c2ccccc21`, the IC50 came to 12.1 µM in experiment [2] and 0.041 µM on Protein kinase C (PKC).

As for `Cn1cc(C2=C(c3cn(CCCN=C(N)N)c4ccccc34)C(=O)NC2=O)c2ccccc21`, the IC50 in experiment [1] is 2.9 µM; at Protein kinase C (PKC), 0.019 µM.

`Cn1cc(C2=C(c3cn(CCO)c4ccccc34)C(=O)NC2=O)c2ccccc21`: the IC50 in experiment [1] turned out to be 22.1 µM; against Protein kinase C (PKC), 0.34 µM.

Regarding `Cn1cc(C2=C(c3cn(CCN)c4ccccc34)C(=O)NC2=O)c2ccccc21`, the IC50 was determined as 8.9 µM in experiment [1] and 0.064 µM against Protein kinase C (PKC).

As for `CN(C)CCCn1cc(C2=C(c3cn(C)c4ccccc34)C(=O)NC2=O)c2ccccc21`, the IC50 in experiment [1] is 25.6 µM; at Protein kinase C (PKC), 0.045 µM.

For the compound `Cn1cc(C2=C(c3cn(CCCCSC(=N)N)c4ccccc34)C(=O)NC2=O)c2ccccc21`, the values for the IC50 (in experiment [2]; on Protein kinase C (PKC)) were 2.7 µM and 0.028 µM, respectively.

For `Cn1cc(C2=C(c3cn(CCCN)c4ccccc34)C(=O)NC2=O)c2ccccc21`, the IC50 was 5.2 µM in experiment [1] and 0.075 µM against Protein kinase C (PKC).

With `CNCCCn1cc(C2=C(c3cn(C)c4ccccc34)C(=O)NC2=O)c2ccccc21`, the figures for the IC50 (in experiment [1]; against Protein kinase C (PKC)) were 11.9 µM and 0.035 µM, respectively.

As to `Cn1cc(C2=C(c3cn(CCCCO)c4ccccc34)C(=O)NC2=O)c2ccccc21`, the results for the IC50 (in experiment [1]; at Protein kinase C (PKC)) were 18.4 µM and 0.17 µM, respectively.

As for `Cn1cc(C2=C(c3cn(CCCCCO)c4ccccc34)C(=O)NC2=O)c2ccccc21`, the IC50 in experiment [1] turned out to be 21.3 µM; against Protein kinase C (PKC) it was 0.28 µM.

In the case of `Cn1cc(C2=C(c3cn(CCCO)c4ccccc34)C(=O)NC2=O)c2ccccc21`, the IC50 in experiment [1] came out at 14.2 µM; against Protein kinase C (PKC), 0.13 µM.

On to `Cn1cc(C2=C(c3cn(CCCCCN)c4ccccc34)C(=O)NC2=O)c2ccccc21`, for which the IC50 in experiment [1] came to 10.4 µM; against Protein kinase C (PKC), 0.076 µM.

On to `Cn1cc(C2=C(c3cn(CCCCCSC(=N)N)c4ccccc34)C(=O)NC2=O)c2ccccc21`, for which the IC50 in experiment [2] is 4.6 µM; against Protein kinase C (PKC), 0.047 µM.

As to `Cn1cc(C2=C(c3cn(CCC/N=C(\N)N[N+](=O)[O-])c4ccccc34)C(=O)NC2=O)c2ccccc21`, the IC50 in experiment [2] was 4.9 µM; at Protein kinase C (PKC), 0.026 µM.

Take `Cn1cc(C2=C(c3cn(CCC[N+](C)(C)C)c4ccccc34)C(=O)NC2=O)c2ccccc21`: the results for the IC50 (in experiment [1]; on Protein kinase C (PKC)) were 64.5 µM and 0.093 µM, respectively.

With `Cn1cc(C2=C(c3cn(CCCCC(=N)N)c4ccccc34)C(=O)NC2=O)c2ccccc21`, the IC50 in experiment [1] was found to be 7.4 µM; against Protein kinase C (PKC), 0.031 µM.

`Cn1cc(C2=C(c3cn(CCCSC(=N)N)c4ccccc34)C(=O)NC2=O)c2ccccc21` [BISINDOLYLMALEIMIDE IX]: the IC50 in experiment [2] worked out at 0.9 µM; on Protein kinase C (PKC), 0.01 µM.

As a reminder, the IC50 is the concentration at which inhibition is half-maximal.
